Data published in paper PMC11658390 (BMC Chemistry, 2024).

Legend:
[1] = system: MCF-7 breast cancer cell line; experiment: Anticancer screening, MTT assay; format: cell-based, human
Outline: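 MCF-7 cells were seeded at 10,000 cells/well and grown 24 h in DMEM with 10% FBS and 1% antibiotic at 37 °C, 5% CO2. They were then exposed for 24 h to a range of test compound concentrations prepared in incomplete medium. MTT was added at 250 µg/ml final for 2 h, the supernatant was removed, and formazan was dissolved in DMSO. Absorbance was read at 540 nm, in triplicate.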

[2] = system: C. albicans (ATCC SC5314); experiment: Antifungal activity, broth microdilution MIC; format: cell-based
DHFR = molecular target: T1, DHFR (Homo sapiens, UniProt P00374); experiment: DHFR inhibition assay; format: biochemical; settings: from IC50 values
T1 sequence (P00374 1-187): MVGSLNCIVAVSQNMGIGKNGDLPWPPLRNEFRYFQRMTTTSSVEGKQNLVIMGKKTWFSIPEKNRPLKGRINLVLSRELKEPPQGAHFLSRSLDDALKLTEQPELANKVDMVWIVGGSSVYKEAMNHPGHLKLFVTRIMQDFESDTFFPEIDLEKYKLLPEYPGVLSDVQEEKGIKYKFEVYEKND

| Structure (SMILES) | Anticancer activity against MCF-7, in words [1] | Inhibitory activity against fungal strain C. albicans, in words [2] | DHFR inhibitory potency relative to methotrexate (DHFR) |
| --- | --- | --- | --- |
| CC1CCC(C(C)C)C(OC(=O)C=Cc2ccc(O)c(O)c2)C1 (stereo not drawn) [CE3, 2-isopropyl-5-methylcyclohexyl 3-(3,4-dihydroxyphenyl)acrylate] | moderate anticancer activity | moderate action |  |
| CC(C)NCC(COc1cccc2ccccc12)OC(=O)C=Cc1ccc(O)c(O)c1 (stereo not drawn) [CE11, 1-(isopropylamino)−3-(naphthalen-1-yloxy)propan-2-yl 3-(3,4-dihydroxyphenyl)acrylate] |  |  | approximately four times more effective than methotrexate |
| O=C(C=Cc1ccc(O)c(O)c1)OCCc1ccccc1 [CE12, Phenethyl 3-(3,4-dihydroxyphenyl)acrylate] |  | moderate action |  |
| Nc1ccccc1OC(=O)C=Cc1ccc(O)c(O)c1 [CE17, 2-aminophenyl 3-(3,4-dihydroxyphenyl)acrylate] | moderate anticancer activity | moderate action |  |
